Results as given in ChEMBL document CHEMBL2146414, “Lignan derivatives from Krameria lappacea roots inhibit acute inflammation in vivo and pro-inflammatory mediators in vitro” (J Nat Prod, 2011).
Activity calls are given as the source filed them. No cut-off for these calls is given here.

Assays:
Mus musculus [1] = assay: Antiinflammatory effect in CD1 mouse ear dermatitis model assessed as reduction in leukocyte infiltration-based myeloperoxidase at 0.4 umol administered topically per cm'2 of ear measured after 6 hrs post dermatitis induction relative to control; format: functional, organism-based
In short: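 CD-1 mice, croton oil 80 μg in acetone on right ear with topical test substance; ear punch (6 mm) homogenized in 0.1 M sodium acetate pH 4.2 with 0.1% HTAB, centrifuged 15000g 5 min; supernatant myeloperoxidase measured with TMB (2.83 mM) and 0.7 mM H2O2, 5 min at 25 °C, stopped with acetic acid, A620; duplicates; units = nM TMB oxidized/min.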

[2] = target: T1, Peroxisome proliferator-activated receptor gamma (Homo sapiens) (UniProt P37231); assay: Activation of PPARgamma transfected in HEK293 cells at 10 uM after 18 hrs by firefly luciferase reporter gene-based luminescence assay; format: cell-based
T1 sequence (whole entry): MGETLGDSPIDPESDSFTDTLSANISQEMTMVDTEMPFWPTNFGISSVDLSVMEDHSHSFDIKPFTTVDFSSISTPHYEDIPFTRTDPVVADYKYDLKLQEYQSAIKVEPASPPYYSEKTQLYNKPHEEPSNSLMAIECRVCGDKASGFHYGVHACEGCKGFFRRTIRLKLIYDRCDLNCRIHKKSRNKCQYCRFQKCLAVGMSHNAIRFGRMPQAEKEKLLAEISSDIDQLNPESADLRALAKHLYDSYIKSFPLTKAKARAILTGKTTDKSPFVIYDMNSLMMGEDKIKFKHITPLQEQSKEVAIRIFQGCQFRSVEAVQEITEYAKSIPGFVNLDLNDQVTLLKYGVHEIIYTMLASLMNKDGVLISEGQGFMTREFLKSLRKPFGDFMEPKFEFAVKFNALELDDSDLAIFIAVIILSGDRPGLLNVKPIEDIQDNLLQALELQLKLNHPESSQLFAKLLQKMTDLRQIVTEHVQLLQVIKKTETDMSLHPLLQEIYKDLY

Mus musculus [3] = assay: Antiinflammatory effect in CD1 mouse ear dermatitis model assessed as reduction in vascular changes at 0.4 umol administered topically per cm'2 of ear measured after 6 hrs post dermatitis induction relative to control; format: functional, organism-based
In short: (§1)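 Male CD-1 mice (28–32 g) anesthetized with ketamine 145 mg/kg ip; right ear (about 1 cm2) given 80 μg croton oil in 15 μL acetone with test substance co-applied in acetone; controls irritant only; left ear untreated. Ears fixed in 10% formalin, paraffin-embedded, 10 μm sections stained hematoxylin-eosin or Giemsa, examined by light microscopy at set times after induction.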

Mus musculus [4] = assay: Antiinflammatory effect in CD1 mouse ear dermatitis model assessed as reduction in mast cell degranulation at 0.4 umol administered topically per cm'2 of ear measured after 6 hrs post dermatitis induction relative to control; format: functional, organism-based; in short: as §1
[5] = tested on: Radical scavenging activity; assay: Antioxidant activity assessed as DPPH free radical scavenging activity after 30 mins by spectrophotometry; format: functional
Mus musculus [6] = assay: Antiinflammatory effect in CD1 mouse ear dermatitis model assessed as preservance of mast cell degranulation at 0.4 umol administered topically per cm'2 of ear measured after 6 hrs post dermatitis induction relative to control; format: functional, organism-based; in short: as §1
Mus musculus [7] = assay: Antiinflammatory effect in CD1 mouse ear dermatitis model assessed as reduction in cellular changes at 0.4 umol administered topically per cm'2 of ear measured after 6 hrs post dermatitis induction relative to control; format: functional, organism-based; in short: as §1

Row | SMILES | inhibition (Mus musculus [1]) | Activity [2] | inhibition (Mus musculus [3]) | inhibition (Mus musculus [4]) | IC50 [5] | IC50 ([5]; read-out: IC50) | inhibition (Mus musculus [6]) | inhibition (Mus musculus [7])
1 | COc1ccc(-c2cc3cc(CCCO)ccc3o2)c(O)c1 | Active | inactive | Active | Active | Dose-dependent effect | 42.3 µM | Active | Active
2 | C/C=C/c1ccc2c(c1)[C@H](CO)[C@@H](c1ccc(O)cc1)O2 |  | inactive |  |  |  |  |  | 
3 | C[C@@H]1[C@H](C)[C@@H](c2ccc(O)cc2)O[C@@H]1c1ccc(O)cc1 |  | inactive |  |  |  |  |  | 
4 | C/C=C/c1ccc2c(c1)[C@@H](C)[C@H](c1ccc(O)cc1)O2 | Active | inactive | Active | Active |  |  | Active | Active
5 | C[C@@H]1[C@H](C)[C@@H](c2ccc(O)cc2)O[C@H]1c1ccc(O)cc1 |  | inactive |  |  |  |  |  | 
6 | C/C=C/c1ccc2oc(-c3ccc(OC)cc3O)cc2c1 [RATANIAPHENOL I] |  | inactive |  |  | Dose-dependent effect | 24.2 µM |  | 
7 | C/C=C/c1ccc2oc(-c3ccc(O)cc3)cc2c1 |  | inactive |  |  |  |  |  | 
8 | COc1cc(O)ccc1-c1cc2cc(CCCO)ccc2o1 |  | inactive |  |  | Dose-dependent effect | 37.7 µM |  | 
9 | C/C=C/c1ccc2oc(-c3ccc(O)cc3OC)cc2c1 [RATANIAPHENOL III] |  | inactive |  |  | Dose-dependent effect | 36.3 µM |  | 
10 | C/C=C/c1ccc2oc(-c3ccc(O)cc3)c(C)c2c1 [RATANIAPHENOL II] |  | inactive |  |  |  |  |  | 
11 | C/C=C/c1ccc2oc(-c3ccc(O)cc3O)cc2c1 |  | inactive |  |  | Dose-dependent effect | 22.1 µM |  | 
